Test results reported in ChEMBL document CHEMBL4052705, “Synthesis and biological evaluation of 2-methyl-1H-benzimidazole-5-carbohydrazides derivatives as modifiers of redox homeostasis of Trypanosoma cruzi” (Bioorg Med Chem Lett, 2017).
Active and inactive are the calls of the source. No cut-off for these calls is given here.

Experiments:
Trypanosoma cruzi [1] = assay: Antitrypanosomal activity against Trypanosoma cruzi Queretaro epimastigotes assessed as reduction in parasite viability incubated for 24 hrs by Neubauer hematocytometery; type: functional
How it was run: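 T. cruzi Queretaro-strain epimastigotes were exposed to the compounds and parasite growth was measured. IC50 was taken as the concentration that inhibits parasite growth by 50%.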

[2] = Selectivity index, ratio of CC50 for cytotoxicity against mouse J774 cells to IC50 for antitrypanosomal activity against Trypanosoma cruzi Queretaro epimastigotes; type: toxicity, cell-based; details: read-out: Ratio CC50/IC50
How it was run: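 Selectivity index was calculated as CC50 in J774 mouse macrophages (resazurin reduction) divided by IC50 for growth inhibition of Queretaro-strain epimastigotes.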

[3] = Cytotoxicity against mouse J774 cells incubated for 24 hrs by resazurin dye based fluorescence assay; type: cell-based
How it was run: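 J774 mouse macrophage cell line was exposed to the compounds, and cytotoxicity was read as resazurin reduction using a previously described method with modifications. The read-out gave CC50.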

Trypanosoma cruzi [4] = assay: Induction of changes in cellular redox balance in Trypanosoma cruzi Queretaro epimastigotes assessed as increase in cysteine level incubated for 24 hrs by HPLC and UV-Vis spectrophotometry; type: functional
Trypanosoma cruzi [5] = assay: Induction of changes in cellular redox balance in Trypanosoma cruzi Queretaro epimastigotes assessed as increase in T(SH)2 level at 5 to 20 uM incubated for 24 hrs by HPLC and UV-Vis spectrophotometry; type: functional
Trypanosoma cruzi [6] = assay: Induction of changes in cellular redox balance in Trypanosoma cruzi Queretaro epimastigotes assessed as increase in GSH level incubated for 24 hrs by HPLC and UV-Vis spectrophotometry; type: functional

IC50 (Trypanosoma cruzi [1]) [µM]	SMILES	selectivity ratio [2]	further results
434	Cc1nc2cc(C(=O)N/N=C/c3ccc([N+](=O)[O-])o3)ccc2[nH]1		
> 500	Cc1nc2cc(C(=O)N/N=C/c3cc(O)ccc3O)ccc2[nH]1		
226	Cc1nc2cc(C(=O)O)ccc2[nH]1	1.2	CC50 at 24 h [3]: 264 µM
8	COc1cc(/C=C/C=N/NC(=O)c2ccc3[nH]c(C)nc3c2)ccc1O	20.1	Activity (Trypanosoma cruzi [4]): Dose-dependent effect; Activity (Trypanosoma cruzi [5]): Active; CC50 at 24 h [3]: 161 µM; Activity (Trypanosoma cruzi [6]): Dose-dependent effect
393	Cc1nc2cc(C(=O)NN)ccc2[nH]1	0.6	CC50 at 24 h [3]: 233 µM
> 500	COc1ccc(/C=N/NC(=O)c2ccc3[nH]c(C)nc3c2)c(OC)c1OC		
> 500	COc1ccc(/C=N/NC(=O)c2ccc3[nH]c(C)nc3c2)cc1OC		
7.5	O=C(Cn1ccnc1[N+](=O)[O-])NCc1ccccc1 [BENZNIDAZOLE]		
	CC1CS(=O)(=O)CCN1/N=C/c1ccc([N+](=O)[O-])o1 (stereo not given) [NIFURTIMOX]	36.5	
320	COc1ccc(/C=N/NC(=O)c2ccc3[nH]c(C)nc3c2)cc1		
3	COc1cc(/C=N/NC(=O)c2ccc3[nH]c(C)nc3c2)ccc1O	53.5	Activity (Trypanosoma cruzi [4]): Dose-dependent effect; Activity (Trypanosoma cruzi [5]): inactive; CC50 at 24 h [3]: 161 µM; Activity (Trypanosoma cruzi [6]): Dose-dependent effect
280	Cc1nc2cc(C(=O)N/N=C/c3ccccc3)ccc2[nH]1		
> 500	Cc1nc2cc(C(=O)N/N=C/c3ccc(O)cc3)ccc2[nH]1		
380	Cc1nc2cc(C(=O)N/N=C/c3ccc(O)c(O)c3)ccc2[nH]1		
> 500	COc1cc(/C=N/NC(=O)c2ccc3[nH]c(C)nc3c2)cc(OC)c1OC		
> 500	Cc1nc2cc(C(=O)N/N=C/c3ccc4c(c3)OCCO4)ccc2[nH]1		
